Here are results for 4 compounds from ChEMBL document CHEMBL1781959, “Synthesis and in vitro antitumor activity of substituted quinazoline and quinoxaline derivatives: search for anticancer agent” (Eur J Med Chem, 2011).

Holding throughout (assay type): functional
One test relates to SR. Briefly: Anticancer activity against human SR cells assessed as cell growth promotion at 10^-5 M after 48 hrs by SRB assay relative to control. For orientation: Sulforhodamine B stains cellular protein and so reports cell mass.
A further test concerns DU-145. Briefly: Anticancer activity against human DU145 cells assessed as cell growth promotion at 10^-5 M after 48 hrs by SRB assay relative to control.
For a further test, the system named is CAKI-1. Briefly: Anticancer activity against human Caki1 cells assessed as cell growth promotion at 10^-5 M after 48 hrs by SRB assay relative to control.
For another test, the system named is COLO 205. The experiment in a line: Anticancer activity against human COLO205 cells assessed as cell growth promotion at 10^-5 M after 48 hrs by SRB assay relative to control.
For the next test, the system named is NCI-H226. The experiment in a line: Anticancer activity against human NCI-H226 cells assessed as cell growth promotion at 10^-5 M after 48 hrs by SRB assay relative to control.
The subject of another test is IGROV-1. Briefly: Anticancer activity against human IGROV1 cells assessed as cell growth promotion at 10^-5 M after 48 hrs by SRB assay relative to control.
For a further test, the system named is HOP-62. The experiment in a line: Anticancer activity against human HOP62 cells assessed as cell growth promotion at 10^-5 M after 48 hrs by SRB assay relative to control.
For a further test, the system named is SK-MEL-2. Briefly: Anticancer activity against human SK-MEL-2 cells assessed as cell growth promotion at 10^-5 M after 48 hrs by SRB assay relative to control.
Another test relates to TK-10. Briefly: Anticancer activity against human TK10 cells assessed as cell growth promotion at 10^-5 M after 48 hrs by SRB assay relative to control.
Another test concerns NCI-H522. Briefly: Anticancer activity against human NCI-H522 cells assessed as cell growth promotion at 10^-5 M after 48 hrs by SRB assay relative to control.
In the next test the test system is MDA-MB-231. Briefly: Anticancer activity against human MDA-MB-231 cells assessed as cell growth promotion at 10^-5 M after 48 hrs by SRB assay relative to control.
Another test concerns HT-29. The experiment in a line: Anticancer activity against human HT-29 cells assessed as cell growth promotion at 10^-5 M after 48 hrs by SRB assay relative to control.
The next test deals with OVCAR-4. Briefly: Anticancer activity against human OVCAR4 cells assessed as cell growth promotion at 10^-5 M after 48 hrs by SRB assay relative to control.
In another test the test system is HL-60(TB). Briefly: Anticancer activity against human HL-60(TB) cells assessed as cell growth promotion at 10^-5 M after 48 hrs by SRB assay relative to control. In short, it runs like this: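 NCI-60 single-dose screen: compound at 10^-5 M, 48 h at 37 °C, 5% CO2; cells grown in RPMI 1640 with 5% FBS and 2 mM L-glutamine, pre-incubated 24 h before dosing. Adherent cells fixed with cold TCA; endpoint is sulforhodamine B protein staining. Percent growth of treated cells is reported relative to untreated control.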

In a further test the test system is BT-549. The experiment in a line: Anticancer activity against human BT549 cells assessed as cell growth promotion at 10^-5 M after 48 hrs by SRB assay relative to control.
For another test, the system named is SNB-75. Briefly: Anticancer activity against human SNB75 cells assessed as cell growth promotion at 10^-5 M after 48 hrs by SRB assay relative to control.
For a further test, the system named is U-251. Briefly: Anticancer activity against human U251 cells assessed as cell growth promotion at 10^-5 M after 48 hrs by SRB assay relative to control.
In a further test the test system is OVCAR-3. The experiment in a line: Anticancer activity against human OVCAR3 cells assessed as cell growth promotion at 10^-5 M after 48 hrs by SRB assay relative to control.
A short description of test [1]: Anticancer activity against human […] cells assessed as cell growth promotion at 10^-5 M after 48 hrs by SRB assay relative to control.

With `O=C(O)c1ccc(-n2c(-c3ccco3)nc3ccccc3c2=O)cc1`, the Activity is listed as 92.85% in the test on SR; 111.42% with DU-145; 102.24% with CAKI-1; 103.97% with COLO 205; 78.42% in the test with NCI-H226; 91.67% in the test with IGROV-1. Further, the Activity is on record as 107.05% in the test on HOP-62; 93.19% with SK-MEL-2; 94.73% with TK-10; 109.67% in the test on NCI-H522; 83.73% in the test with MDA-MB-231; 92% in the test on HT-29. Further, the Activity in the test on OVCAR-4 amounted to 100.6%; in the test on HL-60(TB), 94.52%; with BT-549, 100.59%; in the test on SNB-75, 89.2%; in the test with U-251, 102.8%; in the test with OVCAR-3, 105.38%.

For `NS(=O)(=O)c1ccc(NC(=O)c2ccccc2NC(=O)c2ccco2)cc1`, the Activity in the test with SR was found to be 101.4%; in the test with DU-145, 113%; with CAKI-1, 100%; with NCI-H226 it was 114.6%; in the test with IGROV-1, 117%; in the test on HOP-62, 106%. Also, the Activity in the test on SK-MEL-2 is recorded as 115.3%; in the test on TK-10, 102%; in the test on NCI-H522 it was 90.78%; in the test on MDA-MB-231, 102%; in the test on HT-29, 99.28%; in the test on OVCAR-4, 98%. Moreover, the Activity in the test on HL-60(TB) amounted to 93.06%; in the test with BT-549, 111%; in test [1], 117.5%; in the test on SNB-75, 87.71%; in the test on U-251, 99.55%; in the test on OVCAR-3, 108%.

Turning to `N#Cc1ccc(/C=C/c2ccc(NC(=O)c3ccccc3NC(=O)c3ccco3)cc2)cc1`, the Activity is listed as 109% in the test with SR; 104% with DU-145; 83.31% in the test with CAKI-1; 124% in the test with COLO 205; 107% with NCI-H226; 110% in the test on IGROV-1. Also, the Activity in the test with HOP-62 turned out to be 111%; in the test with SK-MEL-2, 116%; in the test with TK-10, 126%; in the test with NCI-H522 it was 106%; with MDA-MB-231, 94.46%; with OVCAR-4, 100%. The Activity turned out to be 84.98% with HL-60(TB); 109% in the test on BT-549; 108% in test [1]; 80% in the test with SNB-75; 100% with U-251; 107% in the test on OVCAR-3.

Turning to `O=C(Nc1ccccc1C(=O)Nc1ccc(/C=C/c2ccc(Cl)cc2)cc1)c1ccco1`, the Activity in the test with SR is listed as 109%; with DU-145, 112%; in the test with CAKI-1, 89.89%; in the test on COLO 205, 128%; with NCI-H226 it was 105%; with IGROV-1, 117%. Moreover, the Activity came to 104% with HOP-62; 136% with SK-MEL-2; 127% in the test with TK-10; 114% with NCI-H522; 102% with MDA-MB-231; 103% in the test on HT-29. Further, the Activity with OVCAR-4 amounted to 101%; in the test on HL-60(TB), 96.67%; in the test on BT-549, 127%; in [1], 120%; in the test on SNB-75, 71.39%; in the test with U-251, 107%. Also, in the test on OVCAR-3, the Activity is listed as 109%.
